From ChEMBL document CHEMBL1155916, “Fluorinated phenylcyclopropylamines. Part 5: Effects of electron-withdrawing or -donating aryl substituents on the inhibition of monoamine oxidases A and B by 2-aryl-2-fluoro-cyclopropylamines” (Bioorg Med Chem, 2008) come the findings set out here.

In data set [1] the target is T1, Amine oxidase [flavin-containing] B (Homo sapiens, UniProt P27338).
T1 sequence (P27338 whole entry): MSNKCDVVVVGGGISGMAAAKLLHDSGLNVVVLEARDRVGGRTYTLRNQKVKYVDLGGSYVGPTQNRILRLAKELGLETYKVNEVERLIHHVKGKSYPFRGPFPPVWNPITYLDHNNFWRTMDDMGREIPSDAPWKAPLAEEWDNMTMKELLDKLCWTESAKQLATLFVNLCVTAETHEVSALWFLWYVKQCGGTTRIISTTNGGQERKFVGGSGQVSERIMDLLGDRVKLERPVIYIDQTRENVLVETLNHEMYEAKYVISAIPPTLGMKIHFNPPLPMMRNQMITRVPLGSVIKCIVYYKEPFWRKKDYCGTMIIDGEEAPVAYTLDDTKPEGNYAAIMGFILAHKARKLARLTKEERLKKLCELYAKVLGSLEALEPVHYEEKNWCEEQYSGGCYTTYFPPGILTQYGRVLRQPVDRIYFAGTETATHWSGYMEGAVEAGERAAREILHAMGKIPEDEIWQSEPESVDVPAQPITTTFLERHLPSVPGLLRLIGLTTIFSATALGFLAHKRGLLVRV
The data set is described as follows: Inhibition of human recombinant MAOB. A digest of the protocol: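 Recombinant human mitochondrial MAO B was gel-filtered into 50 mM K phosphate pH 7.2 with 0.8% octyl-glucoside. Enzyme (7.0 µg) was held 10 min at 10 °C with varying inhibitor concentrations (DMSO) in 0.1 M K phosphate pH 7.2, 6% DMSO, without substrate. The reaction was started with 1 mM benzylamine, and benzaldehyde formation was read at 250 nm at 25 °C.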

Data set [2] is described as follows: Dissociation constant, pKa by titrimetric method. It is filed as physicochemical. Put shortly: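 Titration in 0.1 M KNO₃ at 21 °C.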
The target in data set [3] is T2, Amine oxidase [flavin-containing] A (Homo sapiens, UniProt P21397).
T2 sequence (P21397 whole entry): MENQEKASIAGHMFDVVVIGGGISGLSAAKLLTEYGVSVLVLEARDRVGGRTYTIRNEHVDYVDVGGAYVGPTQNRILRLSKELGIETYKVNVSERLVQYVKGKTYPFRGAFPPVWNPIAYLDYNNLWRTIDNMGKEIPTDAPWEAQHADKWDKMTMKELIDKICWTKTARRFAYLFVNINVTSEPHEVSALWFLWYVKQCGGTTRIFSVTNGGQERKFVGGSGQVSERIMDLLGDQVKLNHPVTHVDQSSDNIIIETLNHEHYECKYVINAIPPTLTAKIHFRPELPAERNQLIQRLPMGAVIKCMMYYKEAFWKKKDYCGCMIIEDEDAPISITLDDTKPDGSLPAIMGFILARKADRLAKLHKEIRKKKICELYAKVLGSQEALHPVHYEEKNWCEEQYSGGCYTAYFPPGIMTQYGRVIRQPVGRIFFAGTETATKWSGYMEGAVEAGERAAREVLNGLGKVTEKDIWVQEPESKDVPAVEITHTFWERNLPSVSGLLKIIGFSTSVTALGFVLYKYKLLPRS
The experiment in a line: Inhibition of human recombinant MAOA. A digest of the protocol:
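Recombinant human mitochondrial MAO A, desalted into 50 mM K phosphate pH 7.2 with 0.8% octyl-glucoside. Enzyme (4.4 µg) preincubated 10 min at 10 °C with varying inhibitor concentrations (DMSO) in substrate-free mix: 50 mM K phosphate pH 7.2, 0.5% reduced Triton X-100, 6% DMSO.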

Data set [4] in a line: Lipophilicity, log D at pH 7.4. It is filed as physicochemical. To be noted: buffer.
The species entered for data set [5] is Homo sapiens. The data set is described as follows: Selectivity for human recombinant MAOA over human recombinant MAOB.
For data set [6], the species on record is Homo sapiens. The experiment in a line: Selectivity for human recombinant MAOB over human recombinant MAOA.
The nature of data set [7]: Inhibition of tyramine oxidase.
Data set [8] addresses T3, Amine oxidase [copper-containing] 3 (Rattus norvegicus, UniProt O08590).
T3 sequence (O08590 whole entry): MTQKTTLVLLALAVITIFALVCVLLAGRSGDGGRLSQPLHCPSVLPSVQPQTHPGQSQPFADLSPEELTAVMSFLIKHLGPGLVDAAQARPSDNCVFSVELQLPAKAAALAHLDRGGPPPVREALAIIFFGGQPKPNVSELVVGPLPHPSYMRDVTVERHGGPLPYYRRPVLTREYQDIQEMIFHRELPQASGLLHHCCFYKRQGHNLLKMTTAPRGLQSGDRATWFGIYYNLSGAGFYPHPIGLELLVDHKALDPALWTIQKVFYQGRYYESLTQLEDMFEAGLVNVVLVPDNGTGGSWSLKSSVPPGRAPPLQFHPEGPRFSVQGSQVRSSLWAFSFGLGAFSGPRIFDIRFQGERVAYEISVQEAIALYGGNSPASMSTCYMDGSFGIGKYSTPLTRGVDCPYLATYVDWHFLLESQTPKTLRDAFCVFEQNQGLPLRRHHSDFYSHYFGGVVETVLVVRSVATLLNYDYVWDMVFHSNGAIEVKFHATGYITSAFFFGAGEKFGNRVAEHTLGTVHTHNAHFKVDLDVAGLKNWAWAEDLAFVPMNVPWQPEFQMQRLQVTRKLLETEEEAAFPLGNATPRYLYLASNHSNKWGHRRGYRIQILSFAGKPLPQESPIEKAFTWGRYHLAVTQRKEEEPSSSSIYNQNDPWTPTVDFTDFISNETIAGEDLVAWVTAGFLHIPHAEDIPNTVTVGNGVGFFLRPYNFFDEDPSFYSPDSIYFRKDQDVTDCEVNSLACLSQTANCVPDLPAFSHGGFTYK
The data set is described as follows: Inhibition of rat CAO.

Data set [9] is filed under the species Homo sapiens. The data set is described as follows: Selectivity for human recombinant MAOA over human recombinant MAOB.

Usually IC50 stands for the concentration needed to halve the response being measured. Usually pKa stands for the negative logarithm of the acid dissociation constant. A lower pKa goes with a group that gives up its proton readily. As a reminder, the logD is lipophilicity at a set pH, counting ionised and neutral species. Low values mean a more hydrophilic compound, high ones a more lipophilic compound. For `N[C@@H]1C[C@]1(F)c1ccc(Cl)cc1` (relative stereo), the IC50 came out at 4.8 µM in data set [1] and 89 µM in [3] (read-out: IC50). The pKa in [2] was 6.81. In data set [4], this compound returned a logD of 2.66. Also, the Ratio IC50 in data set [5] came to 18.5.
For `COc1ccc([C@@]2(F)C[C@H]2N)cc1` (relative stereo), in [1], the IC50 was 18 µM. Further, the Activity result in data set [3] (human) is on record as “Not Active”.
As to `N[C@@H]1C[C@@H]1c1ccccc1` (relative stereo), the pKa in data set [2] was found to be 8.47. In addition, the logD in data set [4] was found to be 1.41.
Take `N[C@@H]1C[C@]1(F)c1ccccc1` (stereo in doubt): the figures for the IC50 in [1] and in [3] (read-out: IC50) were 19 µM and 65 µM, respectively. Moreover, the logD in data set [4] came out at 1.78. Further, in data set [5], the Ratio IC50 is 3.4.
`N[C@H]1C[C@]1(F)c1ccc(C(F)(F)F)cc1` (relative stereo): the IC50 in data set [1] came to 5.4 µM; in data set [3] (read-out: IC50), 0.8 µM. Moreover, in data set [2], the pKa is 7. Moreover, the logD in data set [4] was 2.66. Besides, the Ratio IC50 in [6] turned out to be 6.8.
Take `N[C@@]1(c2ccccc2)C[C@@H]1F` (relative stereo): the Ratio IC50 in [6] was found to be 100.
Consider `N[C@]1(c2ccccc2)C[C@]1(F)c1ccccc1` (racemic), for which the IC50 in data set [1] was 20 µM; in data set [3] (read-out: IC50) it was 10 µM. Further, the pKa in [2] was 5.8. The Ratio IC50 in [6] stood at 2.
Consider `COc1ccc([C@@]2(F)C[C@@H]2N)cc1OC` (relative stereo), for which the IC50 in data set [1] came to 230 µM; in data set [3] (read-out: IC50), 47 µM. In data set [2], this compound came in with a pKa of 7.4. In addition, in data set [4], the logD was 0.58. Also, the Ratio IC50 in [6] was found to be 4.9.
For `N[C@H]1C[C@]1(F)c1ccc(Cl)cc1` (relative stereo), the results for the IC50 in data set [1] and in [3] (read-out: IC50) were 3.7 µM and 1.6 µM, respectively. In data set [2], this compound gave a pKa of 7.19. Also, the logD in [4] is 2.23. In addition, the Ratio IC50 in [6] worked out at 2.3.
The corresponding values for `N[C@H]1C[C@]1(F)c1ccc(F)cc1` (relative stereo) are 4.9 µM, 3.6 µM, 7.31, 1.6 and 1.4.
For the compound `N[C@@H]1C[C@]1(F)c1ccc(F)cc1` (relative stereo), the IC50 was 10 µM in data set [1] and 270 µM in data set [3] (read-out: IC50). The same compound came in with a pKa in [2] of 6.88. The same compound yielded a logD in data set [4] of 2.14. In addition, the Ratio IC50 in data set [5] turned out to be 27.
Turning to `Cc1ccc([C@@]2(F)C[C@@H]2N)cc1` (relative stereo), the IC50 in data set [1] and in data set [3] (read-out: IC50) was 13 µM in each case. The same compound came in with a pKa in [2] of 7.41. Besides, in [4], the logD turned out to be 1.83. In addition, the Ratio IC50 in data set [6] turned out to be 1.
`N[C@@H]1C[C@]1(F)c1ccc(C(F)(F)F)cc1` (relative stereo): the IC50 worked out at 7.1 µM in [1] and 76 µM in data set [3] (read-out: IC50). Also, the pKa in data set [2] turned out to be 6.6. Besides, the log distribution coefficient (logD) in data set [4] is 3.13. Further, in data set [5], the Ratio IC50 was 10.7.
For `N[C@H]1C[C@]1(F)c1ccccc1` (relative stereo), the IC50 is 6.4 µM in [1] and 12 µM in data set [3] (read-out: IC50). The compound further registered a logD in data set [4] of 1.53. Besides, the Ratio IC50 in [5] was determined as 2.
Turning to `NC[C@@]1(c2ccccc2)C[C@@H]1F`, the IC50 in data set [3] (read-out: IC50) worked out at 320 µM; in [7], 12 µM.
Regarding `Cc1ccc([C@@]2(F)C[C@H]2N)cc1` (relative stereo), the values for the IC50 in [1] and in [3] (read-out: IC50) were 30 µM and 230 µM, respectively. Also, in data set [2], the pKa amounted to 7.04. The Ratio IC50 in [5] is 7.7.
In the case of `COc1ccc([C@@]2(F)C[C@@H]2N)cc1` (relative stereo), the values for the IC50 in data set [1] and in data set [3] (read-out: IC50) were 5.1 µM and 14 µM, respectively. Also, in data set [2], the pKa came out at 7.5. Further, in data set [5], the Ratio IC50 stood at 2.8.
A word on the Ki: it is a measure of affinity in units of concentration, obtained from inhibition or displacement. As for `COc1ccc(/C(=C\F)CN)cc1OC`, in data set [3], the Ki worked out at 231 µM. The IC50 in [8] is 6 nM. Moreover, in data set [9], the Ratio Ki was 100.
As for `COc1ccc([C@@]2(F)C[C@H]2N)cc1OC` (relative stereo), the values for the IC50 in [1] and in [3] were 470 µM and “Not Active”, respectively.
